Sampled rows, rich in hits. Any-hit rate of the full collection: about 7.2%.
Ecoli WT expand – growth inhibitors of wild-type E. coli, primary screen, strain BW25113, expanded library, OD600. OD600 absorbance. growth inhibition, % at 100 µM. hit rate 0.15% among 98,000. AID 710, 2007;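 active means growth inhibition above about 50% at one test dose, limit read from the data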;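 further: growth measured after 20 h incubation at 37 °C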
tolC growth inh – growth inhibitors of E. coli tolC mutant, primary screen, strain BW25113 ΔtolC::kan, 384-well; AID 573, 2007; OD615; hit rate 2.2% among 65,000; growth inhibition, % at 10 µM (by protocol);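 active means growth inhibition at or above a cutoff equal to the mean over every tested compound plus 3 SD, cut at about 60% in these data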;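 further: growth measured after 20 h incubation at 37 °C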
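signal = optical density read at 615 nm | test system = E. coli ΔtolC::kan strain BW25113 | timing = 20 h compound exposure of bacteria at 37 °C | buffer or medium = LB medium plus 50 µg/mL kanamycin | compound dosing = 10 µM final, single dose | evaluation = % inhibition of E. coli growth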
PostGolgi yeast – phenotypic screen on post-Golgi transport, primary screen | inhibition, % at 10 µM | hit rate 0.9% among 98,000 | AID 739, 2007 | post-Golgi transport phenotypic cell assay;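 further: yeast cells grown in 1536-well plates; yeast grown about 18 h at 30C before absorbance read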
PostGolgi ctrl – growth inhibition of yeast control strain, primary screen, counter-screen for post-Golgi transport modulator project | inhibition, % at 10 µM | hit rate 5% among 98,000 | efflux-deficient yeast background strain, growth absorbance A615, 16 h
PLAP activator – PLAP enzyme activators, biochemical, luminescence, HTS; Alkaline phosphatase, placental type (Homo sapiens), P05187; purified PLAP enzyme, luminescent substrate read-out; stronger effect = higher value; activation fold at 20 µM; hit rate 1.2% among 96,000; AID 696, 2007; in the data active means activation fold above about 2
Target sequence (P05187 whole entry, looked up): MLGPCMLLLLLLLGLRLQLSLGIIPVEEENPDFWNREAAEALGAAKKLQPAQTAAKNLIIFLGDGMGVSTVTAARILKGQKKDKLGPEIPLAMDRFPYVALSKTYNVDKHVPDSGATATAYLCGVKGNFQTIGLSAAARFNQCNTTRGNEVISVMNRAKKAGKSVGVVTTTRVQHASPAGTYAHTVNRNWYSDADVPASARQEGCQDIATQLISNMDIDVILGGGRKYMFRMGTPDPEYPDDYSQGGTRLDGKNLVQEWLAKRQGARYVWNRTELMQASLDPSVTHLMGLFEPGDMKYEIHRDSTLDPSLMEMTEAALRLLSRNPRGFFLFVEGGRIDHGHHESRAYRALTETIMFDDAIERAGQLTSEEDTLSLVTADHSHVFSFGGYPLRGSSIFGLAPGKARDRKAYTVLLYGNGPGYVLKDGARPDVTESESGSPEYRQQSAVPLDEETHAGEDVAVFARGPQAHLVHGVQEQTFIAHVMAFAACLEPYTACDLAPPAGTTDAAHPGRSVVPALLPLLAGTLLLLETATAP
The depositor's hits bear a star; . = no result shown. Unless noted, no stated cut-off is given here; in the data, active means inhibition above about 30%; inactive means the rest.

SMILES	Ecoli WT expand	tolC growth inh	PostGolgi yeast	PostGolgi ctrl	PLAP activator
COc1ccc(OC)c(C(c2nnnn2CCC(C)C)N2CCN(C(=O)c3ccco3)CC2)c1 (centres undefined)	2.0	4.1	25.8	11.7	1.7
Cc1ccc(S(=O)(=O)Nc2cccc3ncccc23)s1	-5.0	100.0*	-1.7	36.1*	1.4
O=[N+]([O-])c1cc(Cl)ccc1NCCNc1ncc(C(F)(F)F)cc1Cl	-3.0	.	-6.7	1.1	0.8
CCCc1cc(Nc2cccc(OCC)c2)n2ncnc2n1	-2.0	17.9	-5.3	9.0	2*
CC(CCc1ccco1)NC(=O)c1cc2c(-c3ccccc3F)nn(C)c2s1 (centres undefined)	-10.0	24.9	-4.8	9.8	1.6
Cc1ccc(CNc2ccc(Cl)cc2[N+](=O)[O-])cc1	4.0	.	-6.9	-1.3	0.9
COc1ccc(CNC(=O)C(c2ccncc2)N(C(=O)Cc2cccs2)c2ccccc2C)cc1 (centres undefined)	3.0	.	22.5	5.6	1
Cc1ccc(NC(=O)c2ccccc2Cl)c(Cl)c1	22.0	.	19.3	7.0	1
O=C(OCC#CCSc1nnc(-c2cccc3ccccc23)o1)c1cccs1	-28.0	25.1	-7.4	-2.9	0.8
Cc1ccc(C2CC(C(F)(F)F)n3nc(C(=O)NCC4CCCO4)cc3N2)cc1 (centres undefined)	1.0	36.2	9.8	-0.1	1.7
Cn1c(SCC(=O)N2CCOCC2)nnc1-c1cnccn1	-5.0	-11.5	2.9	4.2	1
CCOC(=O)c1c(NC(=O)CSc2ncn[nH]2)sc(C)c1C	6.0	27.3	-1.1	5.0	2*
CC(C)CC(c1nnnn1Cc1ccccc1)N1CCN(C(=O)c2ccco2)CC1 (centres undefined)	0.0	7.9	-2.7	3.0	1.6
CC(C)n1nc(C(=O)Nc2nnc(SCc3c(Cl)cccc3Cl)s2)c2ccccc2c1=O	-17.0	.	-4.0	6.1	1.7
Cc1nnc(SC(=O)N2c3ccccc3Sc3ccccc32)s1	-10.0	68.7*	12.8	75.0*	1
CC(C)[C@H](N)c1nnc(SCC(=O)c2ccc(Cl)cc2)o1	2.0	.	-10.2	6.1	0.9
CCCCCNCc1cccc(Br)c1	7.0	.	5.2	0.3	1.1
Cn1c(=O)[nH]c(=O)c2c1nc(Sc1nc3ccccc3s1)n2Cc1ccccc1	-1.0	-2.1	3.0	41.1*	1.2
O=C(COc1ccccc1CNCc1ccccc1)Nc1ccccc1	17.0	.	-5.0	1.4	2.6*
Cc1ccc(CNC(=O)CSc2c3c(nc4cc(Cl)ccc24)CCCC3)o1	-2.0	.	13.3	8.6	1.5
Fc1ccccc1COc1ccc(Br)cc1CNCc1ccncc1	8.0	.	99.5*	96.6*	1.7
N#Cc1c(-c2cccc(F)c2)cc(-c2ccccc2)nc1Br	-26.0	.	-0.3	0.8	1
CCOC(=O)c1sc(Nc2cccc(C)c2C)nc1C	23.0	.	-12.2	9.3	0.8
CCc1nc(SCC(=O)N2CCN(c3ccccc3)CC2)c2oc3ccccc3c2n1	-17.0	.	-3.4	32.7*	1.1
Cc1ccc(NC(=O)Nc2cccs2)cc1	7.0	-3.0	2.5	37.9*	0.8
SMILES	Ecoli WT expand	tolC growth inh	PostGolgi yeast	PostGolgi ctrl	PLAP activator
COc1ccc(O)c(-c2cc(-c3cccc(Br)c3)n[nH]2)c1	-8.0	3.9	92.9*	74.3*	1.7
COc1ccc(OCC(=O)Nc2cc(-c3nn(C)c(=O)c4ccccc34)ccc2OC)cc1	-9.0	.	-2.2	-2.0	1.1
COc1ccccc1Cn1c2nc3ccccc3nc2c2c(=O)n(CC(C)C)cnc21	.	1.3	.	.	.
C[C@H](N)c1nnc(SCC(=O)c2ccc(Cl)cc2)o1	4.0	.	5.3	3.0	2.9*
CNC(=O)c1ccsc1NC(=O)c1ccc(Cl)s1	-11.0	22.7	-1.8	23.9	1
Cc1cccc(C)c1-n1nnnc1C1(Nc2ccccc2)CCCCC1	-12.0	.	3.6	44.4*	0.8
CC1CCN(C(=O)Nc2cccc(NC(=O)N3CCC(C)CC3)c2)CC1	-4.0	9.7	-1.5	30.5*	0.9
N#Cc1cc2c(nc1SCC(O)CS(=O)(=O)Cc1ccc(Cl)cc1)CCCC2 (centres undefined)	-14.0	.	-3.3	36.0*	1.4
Cc1cc2c3c(c1)C(C)(c1ccccc1)CC(C)(C)N3C(=O)C21C(C#N)=C(N)OC2=C1C(=O)CC(C)(C)C2 (centres undefined)	-5.0	.	2.2	12.7	2*
CCC1(C(=O)OC)NC(c2ccccc2OC)C2C(=O)N(C)C(=O)C21 (centres undefined)	3.0	-21.3	-4.4	3.2	1
COc1ccc(-c2cc(-c3ccccc3)c(C#N)c(S(C)(=O)=O)n2)cc1	-6.0	.	3.9	51.0*	0.8
CCOC(=O)c1sc(-c2ccc(Br)cc2)cc1N	-13.0	.	-3.5	44.8*	1
COc1ccc(N(C(=O)Cn2nnc3ccccc32)C(C(=O)NCc2ccco2)c2ccc(C)o2)cc1 (centres undefined)	-3.0	1.2	1.6	-2.0	1.6
CCOc1ccc(C2N(c3ccc(F)cc3)C(=O)C3CCCN32)cc1OC (centres undefined)	8.0	-14.4	-10.2	5.2	1.7
CCN(CC)S(=O)(=O)c1ccc2c(c1)nc(CCC(=O)Nc1cccc(C(F)(F)F)c1)n2CC	-9.0	.	0.2	18.9	1.1
CCOC(=O)C(C)Oc1cccc2c(=O)n(CC(=O)N3CCN(C(=O)OCC)CC3)ccc12 (centres undefined)	-3.0	2.2	0.3	19.1	1.6
CCOc1ccc(NS(=O)(=O)c2ccc(SC)cc2)cc1	-9.0	72.9*	5.3	11.7	.
CCc1ccc2nc(N3C(=O)C(O)=C(C(=O)c4ccco4)C3c3cccs3)sc2c1 (centres undefined)	-14.0	.	-2.6	35.7*	.
Cc1cc(C)nc(N2CCCC(C(=O)Nc3nc4ccc(S(C)(=O)=O)cc4s3)C2)n1 (centres undefined)	-8.0	58.8	-2.7	33.7*	1.5
Cc1ccc(-c2nnc(CSc3nnc(COc4cccc5ccccc45)n3-c3ccccc3)o2)cc1	-15.0	.	-0.9	19.1	1.9
CCc1nc(NCc2ccc3c(c2)OCO3)c2oc3ccccc3c2n1	-14.0	.	0.2	55.2*	1.2
O=C1CSC(=S)N1Cc1cccnc1	65.0*	4.1	2.9	24.8	1.9
CN(C)CCCNC(=O)c1ccccn1	0.0	.	7.1	9.6	0.9
COC(=O)Nc1cccn(Cc2c(Cl)cccc2Cl)c1=O	2.0	.	10.1	21.1	1.1
CNC(=O)c1c(NC(=O)c2nc3ccccc3s2)sc2c1CCC2	-17.0	9.0	6.6	12.9	1.6
CCOC(=O)C1CCN(C(c2cc3ccc(C)c(C)c3[nH]c2=O)c2nnnn2C2CCCCC2)CC1 (centres undefined)	-1.0	56.9	13.1	4.1	1.6
COc1cccc(/C(C#N)=C/c2c(-c3ccc(Cl)cc3)nc3c(C)cccn23)c1	-13.0	.	6.9	49.3*	1.2
CC(C)n1c(C(O)c2ccc3c(c2)OCO3)nc2ccccc21 (centres undefined)	5.0	17.7	-1.9	4.1	2.4*
Cc1ccc2nc(CSc3nc(C)ccc3C#N)[nH]c2c1	-6.0	.	4.6	4.9	2.2*

Assay outcomes from PubChem BioAssay.
